One block for each compound: values may come before it. Calls of active or inactive are those of the source. The rule behind the calls is not given here.
How the values were obtained:
in vitro [1] = settings: human
in vitro [2] = settings: rat
[3] = Half life in dog at 1 mg/kg, iv; assay type: ADME, organism-based, Canis lupus familiaris; design: dose 1 mg/kg, route intravenous; settings: in vivo
Method in brief: (§1)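 Dog PK study using the HCl salt, dosed at 1 mg/kg iv or 3 mg/kg orally. Plasma drug levels were followed, and plasma DPP-4 activity was tracked alongside them.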

[4] = Half life in dog at 3 mg/kg, po; assay type: ADME, organism-based, Canis lupus familiaris; design: dose 3 mg/kg, route oral; settings: in vivo
Method in brief: as §1

[5] = AUC in dog at 3 mg/kg, po; assay type: ADME, organism-based, Canis lupus familiaris; design: dose 3 mg/kg, route oral; settings: plasma
Method in brief: as §1

[6] = Clearance in dog at 1 mg/kg, iv and 3 mg/kg, po; assay type: ADME, organism-based, Canis lupus familiaris; settings: in vivo
Method in brief: as §1

[7] = Volume of distribution at steady state in dog at 1 mg/kg, iv and 3 mg/kg, po; assay type: ADME, organism-based, Canis lupus familiaris; settings: in vivo, read-out: Vdss
Method in brief: as §1

[8] = Bioavailability in dog at 1 mg/kg, iv and 3 mg/kg, po; assay type: ADME, organism-based, Canis lupus familiaris; settings: in vivo
Method in brief: as §1

Rattus norvegicus [9] = organism: Rattus norvegicus; assay: Improvement in glucose tolerance in Wistar fatty rat; assay type: functional, organism-based
Method in brief: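 Glucose tolerance test in female Wistar fatty rats given the benzoate salt, with doses normalized to free base. Read-outs after an oral glucose load were plasma glucose, the baseline (0 min)-adjusted glucose AUC0–60min, and plasma immunoreactive insulin, including the level at 10 min. Data are mean and SD (n = 6), compared with control by one-tailed Williams'/Shirley-Williams' tests.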

Rattus norvegicus [10] = organism: Rattus norvegicus; assay: Increase in plasma insulin level in Wistar fatty rat; assay type: functional, organism-based
Method in brief: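 Female Wistar fatty rats given a benzoate salt, with doses expressed as free base, then an oral glucose load. Plasma immunoreactive insulin read 10 min after the glucose load. Mean and SD, n = 6. Compared with control by one-tailed Williams' or Shirley-Williams' test, p ≤ 0.025.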

Mus musculus = organism: Mus musculus; assay: Reduction in glucose excursion in mouse after oral glucose tolerance test; assay type: functional, organism-based
[11] = Half life in monkey at 1.1 mg/kg, iv; assay type: ADME, organism-based, Macaca mulatta; design: dose 1.1 mg/kg, route intravenous; settings: rhesus monkey, in vivo
Method in brief: (§2)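 Monkey PK study using the benzoate salt, dosed at 1.1 mg/kg iv or 10 mg/kg orally. Plasma drug concentrations and plasma DPP-4 inhibition were measured. Parameters derived were iv and oral half-lives, oral AUC, CL, Vdss and F (%).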

[12] = Half life in monkey at 10 mg/kg, po; assay type: ADME, organism-based, Macaca mulatta; design: dose 10 mg/kg, route oral; settings: rhesus monkey, in vivo
Method in brief: as §2

[13] = AUC in monkey at 10 mg/kg, po; assay type: ADME, organism-based, Macaca mulatta; design: dose 10 mg/kg, route oral; settings: rhesus monkey, plasma
Method in brief: as §2

[14] = Clearance in monkey at 1.1 mg/kg, iv and 10 mg/kg, po; assay type: ADME, organism-based, Macaca mulatta; settings: rhesus monkey, in vivo
Method in brief: as §2

[15] = Volume of distribution at steady state in monkey at 1.1 mg/kg, iv and 10 mg/kg, po; assay type: ADME, organism-based, Macaca mulatta; settings: rhesus monkey, in vivo, read-out: Vdss
Method in brief: as §2

[16] = Bioavailability in monkey at 1.1 mg/kg, iv and 10 mg/kg, po; assay type: ADME, organism-based, Macaca mulatta; settings: rhesus monkey, in vivo
Method in brief: as §2

[17] = Half life in rat at 1 mg/kg, iv; assay type: ADME, organism-based; design: dose 1 mg/kg, route intravenous; settings: in vivo
Method in brief: (§3)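 Rat PK study using the TFA salt. A single iv dose (1 mg/kg) and a separate oral dose (10 mg/kg) were given. Half-life was derived for each route, and CL and Vdss for the iv route. F (%) was calculated from the oral and iv exposure.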

[18] = Half life in rat at 10 mg/kg, po; assay type: ADME, organism-based; design: dose 10 mg/kg, route oral; settings: in vivo
Method in brief: as §3

[19] = AUC in rat at 10 mg/kg, po; assay type: ADME, organism-based; design: dose 10 mg/kg, route oral; settings: plasma
Method in brief: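 Rat pharmacokinetics with the test article given as the TFA salt: 1 mg/kg iv and 10 mg/kg oral. Oral AUC comes from plasma concentrations after oral dosing. Half-lives, clearance, Vdss and oral bioavailability are derived from the same iv/oral pair.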

[20] = Clearance in rat at 1 mg/kg, iv and 10 mg/kg, po; assay type: ADME, organism-based; settings: in vivo
Method in brief: as §3

[21] = Volume of distribution at steady state in rat at 1 mg/kg, iv and 10 mg/kg, po; assay type: ADME, organism-based; settings: in vivo, read-out: Vdss
Method in brief: as §3

SMILES: N#Cc1ccccc1Cn1c(N2CCCC(N)C2)nc2c(Cl)cccc2c1=O (configuration not stated)
half-life at 1 µM (in vitro [1]; liver microsomes): 1.33 h
half-life at 1 µM (in vitro [2]; liver microsomes): 0.0617 h

SMILES: Cl.Cn1c(=O)cc(N2CCC[C@@H](N)C2)n(Cc2ccccc2C#N)c1=O
half-life [3]: 2.93 h
half-life [4]: 3.04 h
AUC [5]: 1610 ng·h/mL
clearance [6]: 23 mL/min/kg
Vd [7]: 3.51 L/kg
bioavailability [8]: 68%

SMILES: N#Cc1ccccc1Cn1c(N2CCC[C@@H](N)C2)nc2cccc(F)c2c1=O
half-life at 1 µM (in vitro [1]; microsomes): 2.08 h
half-life at 1 µM (in vitro [2]; microsomes): 0.03 h

SMILES: Cn1c(=O)cc(N2CCC[C@@H](N)C2)n(Cc2ccccc2C#N)c1=O
Activity (Rattus norvegicus [9]): Dose-dependent effect
Activity (Rattus norvegicus [10]): Active

SMILES: N#Cc1ccccc1Cn1c(N2CCC[C@@H](N)C2)nc2ccc(F)cc2c1=O [listing 1 of 2 here]
Activity (Mus musculus): Active

SMILES: N#Cc1ccccc1Cn1c(N2CCC[C@@H](N)C2)nc2ccccc2c1=O
half-life at 1 µM (in vitro [1]; microsomes): > 3.33 h
half-life at 1 µM (in vitro [2]; microsomes): 0.0417 h

SMILES: Cn1c(=O)cc(N2CCC[C@@H](N)C2)n(Cc2ccccc2C#N)c1=O.O=C(O)c1ccccc1 [ALOGLIPTIN BENZOATE]
half-life [11]: 5.74 h
half-life [12]: 5.66 h
AUC [13]: 16600 ng·h/mL
clearance [14]: 8.81 mL/min/kg
Vd [15]: 2.6 L/kg
bioavailability [16]: 87%

SMILES: N#Cc1ccccc1Cn1c(N2CCC[C@@H](N)C2)nc2cc(N3CCOCC3)c(F)cc2c1=O
half-life at 1 µM (in vitro [1]; liver microsomes): 0.55 h
half-life at 1 µM (in vitro [2]; liver microsomes): 0.102 h

SMILES: N#Cc1ccccc1Cn1c(N2CCC[C@@H](N)C2)nc2ccc(F)cc2c1=O.O=C(O)C(F)(F)F
half-life [17]: 2.6 h
half-life [18]: 2.43 h
AUC [19]: 7560 ng·h/mL
clearance [20]: 20.6 mL/min/kg
Vd [21]: 2.87 L/kg

More lines, now with the values ahead:

half-life at 1 µM (in vitro [1]; microsomes): 1.07 h
half-life at 1 µM (in vitro [2]; microsomes): 0.283 h
SMILES: N#Cc1ccccc1Cn1c(N2CCC[C@@H](N)C2)nc2c(Cl)cc(Cl)cc2c1=O

half-life at 1 µM (in vitro [1]; liver microsomes): 1.37 h
half-life at 1 µM (in vitro [2]; liver microsomes): 0.167 h
SMILES: COc1ccc2nc(N3CCC[C@@H](N)C3)n(Cc3ccccc3C#N)c(=O)c2c1

half-life at 1 µM (in vitro [1]; liver microsomes): 2.27 h
half-life at 1 µM (in vitro [2]; liver microsomes): 0.583 h
SMILES: COc1cc2c(=O)n(Cc3ccccc3C#N)c(N3CCC[C@@H](N)C3)nc2cc1F

half-life at 1 µM (in vitro [1]; liver microsomes): > 3.33 h
half-life at 1 µM (in vitro [2]; liver microsomes): 0.517 h
SMILES: N#Cc1ccccc1Cn1c(N2CCC[C@@H](N)C2)nc2ccc(F)cc2c1=O [listing 2 of 2 here]

half-life at 1 µM (in vitro [1]; liver microsomes): > 3.33 h
half-life at 1 µM (in vitro [2]; liver microsomes): 0.667 h
SMILES: N#Cc1ccccc1Cn1c(N2CCC[C@@H](N)C2)nc2ccc(Cl)cc2c1=O

half-life at 1 µM (in vitro [1]; liver microsomes): 1.88 h
half-life at 1 µM (in vitro [2]; liver microsomes): 0.567 h
SMILES: N#Cc1ccccc1Cn1c(N2CCC[C@@H](N)C2)nc2ccc(Br)cc2c1=O

half-life at 1 µM (in vitro [1]; liver microsomes): 2.43 h
half-life at 1 µM (in vitro [2]; liver microsomes): 1.78 h
SMILES: COc1cc2nc(N3CCC[C@@H](N)C3)n(Cc3ccccc3C#N)c(=O)c2cc1OC
